Consider 6 compounds from ChEMBL document CHEMBL1123762, “Synthesis and antiviral evaluation of carbocyclic analogues of 2-amino-6-substituted-purine 3'-deoxyribofuranosides” (1987).

What all share (format): functional
For test [1], the system named is Human alphaherpesvirus 1. In words: Antiviral activity is expressed as virus rating (VR) against the HSV-1 377 strain. Summed up:
(§1)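 Virus rating (VR) from CPE inhibition in monolayers: HSV-1 377 and HSV-2 MS in Vero cells, HSV-1 HF in H.Ep.-2 cells, influenza A0/PR/8/34 in MDCK cells. A VR of 1.0 or more means definite, significant activity. A VR of 0.5–0.9 means marginal to moderate activity. A VR below 0.5 usually means no significant activity.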

The subject of test [2] is Human alphaherpesvirus 1. Description: Antiviral activity against the HSV-1 377 strain from monolayers of vero cells. The procedure, abridged:
(§2)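 Cytopathic effect (CPE) inhibition in cell monolayers. Host cells: HSV-1 strain 377 (TK+) and HSV-2 strain MS (TK+) in Vero cells; HSV-1 strain HF (TK−) in H.Ep.-2 cells; influenza A0/PR/8/34 in Madin-Darby canine kidney cells. MIC50 is the concentration giving 50% inhibition of virus-induced CPE. ara-A was run as the positive control in the HSV tests.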

The test system of test [3] is Human alphaherpesvirus 1. Description: Antiviral activity is expressed as virus rating (VR) against the HSV-1 HF strain. The procedure, abridged:
as §1

The nature of test [4]: Ratio measured as the VR of C-3''-deoxyribofuranoside to the VR at a MIC of 3 ug/mL.
Test [5] deals with unidentified influenza virus. In words: Antiviral activity against the influenza Ao/PR/8/34 virus strain. The procedure, abridged: as §2
Test [6] has as its system unidentified influenza virus. Description: Antiviral activity is expressed as virus rating (VR) against the influenza Ao/PR/8/34 virus strain. Summed up: as §1
The nature of test [7]: Ratio measured as the VR of C-3''-deoxyribofuranoside to the VR at a MIC of 15 ug/mL.
Test [8] in a line: Ratio measured as the VR of C-3''-deoxyribofuranoside to the VR at a MIC of 6 ug/mL.
A short description of test [9]: Ratio measured as the VR of C-3''-deoxyribofuranoside to the VR at a MIC of 34 ug/mL.
Test [10] concerns Human alphaherpesvirus 1. In words: Antiviral activity against the HSV-1 HF strain from monolayers of human epidermoid carcinoma (H.Ep.-2) cells. The procedure, abridged:
as §2

Test [11] is described as follows: Ratio measured as the VR of C-3''-deoxyribofuranoside to the VR at a MIC of 56 ug/mL.
A short description of test [12]: Ratio measured as the VR of C-3''-deoxyribofuranoside to the VR at a MIC of 18 ug/mL.
The nature of test [13]: Ratio measured as the VR of C-3''-deoxyribofuranoside to the VR at a MIC of 14 ug/mL.
Test [14] can be described thus: Ratio measured as the VR of C-3''-deoxyribofuranoside to the VR at a MIC of 54 ug/mL.

The structures appear in SMILES notation. Values after ≈ are worked out from the molar mass of the structure shown. Values joined by “and” are separate entries in the source; they are usually repeats but may differ in a detail not shown here. Identical values can stand only once.

For the compound `Nc1nc2c(ncn2COCCO)c(=O)[nH]1` [ACYCLOVIR], the VR was 5.7 in [1] and 0 in [3]. Further, in [2] (Human alphaherpesvirus 1, read-out: MIC50), the MIC50 turned out to be 3 µg/mL (≈ 13.3 µM). Besides, the Ratio in test [4] was 0.33.
In the case of `Nc1nc(N)c2nnn(C3CC(CO)CC3O)c2n1` (configuration not stated), the MIC50 in test [5] came out at 200 µg/mL (≈ 754 µM). In test [6], the VR is on record as 1.3.
Regarding `Nc1ncnc2c1ncn2[C@@H]1O[C@H](CO)[C@@H](O)[C@@H]1O` [VIDARABINE], the Ratio was 1.3 in [7]; 0.63 in test [8]; 0.95 in test [9]; 1.44 in [11]; 1.5 in [12]. In addition, the VR in test [1] was 2 and 2.1; in test [3] it was 2.4. The MIC50 was 15 µg/mL and 18 µg/mL and 34 µg/mL in test [2]; 6 µg/mL (≈ 22.5 µM) in [10].
As for `NC(=O)c1ncn([C@@H]2O[C@H](CO)[C@@H](O)[C@H]2O)n1` [RIBAVIRIN], in test [6], the VR is 2.6 and 2.9. Besides, the Ratio in test [13] is 0.45; in [14] it was 0.19.
`Nc1nc(Cl)c2ncn([C@@H]3C[C@H](CO)C[C@H]3O)c2n1`: the VR in [1] was determined as 0.1; in test [6], 0.5; in test [3], 1.5. In addition, the MIC50 in test [5] is > 284 µg/mL; in test [10], 190 µg/mL (≈ 670 µM).
With `Nc1nc(O)c2ncn(C3CC(CO)CC3O)c2n1` (configuration not stated), the VR is 2.6 and 3.1 and 1.9 in test [1]; 1.3 in test [6]; 0 in test [3]. In [5], this compound returned an MIC50 of 260 µg/mL (≈ 980 µM).
